Series [1] concerns MDA-MB-231. Description: Antiproliferative activity against human MDA-MB-231 cells. Format: functional, cell-based.
Series [2] has as its system MGC-803. In words: Antiproliferative activity against human MGC-803 cells. Format: functional, cell-based.
Series [3] deals with A549. In words: Antiproliferative activity against human A549 cells. Format: functional, cell-based.
The nature of series [4]: Metabolic stability in human liver microsomes assessed as clearance at 0.1 uM preincubated for 10 mins followed by NADPH addition and measured upto 60 mins by LC-MS/MS analysis. Format: ADME, Microsome. As to conditions: 1 h, time <=70 min. Put shortly: (§1)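 Microsomes at 0.33 mg/mL in 0.1 M Tris pH 7.4 with 5 mM MgCl2; compound final 0.1 μM (0.01% DMSO, 0.005% BSA). Preincubated 10 min at 37 °C, then started with 1 mM NADPH. Sampled at 0, 7, 17, 30 and 60 min and quenched with cold methanol. Centrifuged, then analysed by LC-MS/MS.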
Background: Liver microsomes are a subcellular fraction often used to study metabolism.

Series [5] can be described thus: Metabolic stability in human liver microsomes assessed as half life at 0.1 uM preincubated for 10 mins followed by NADPH addition and measured upto 60 mins by LC-MS/MS analysis. Format: ADME, Microsome. As to conditions: time <=70 min. Put shortly: as §1
Series [6] in a line: Toxicity in NOD/SCID mouse xenografted with patient-derived breast cancer cells assessed as change in body weight at 5 to 15 mg/kg, ip administered once daily for 20 days. As to conditions: in vivo, 480 h.
A short description of series [7]: Antitumor activity against patient-derived breast cancer cells xenografted in NOD/SCID mouse assessed as tumor growth inhibition at 15 mg/kg, ip administered once daily for 20 days. As to conditions: Homo sapiens, Breast cancer cell line, 480 h, read-out: TGI. (In general: In xenograft studies the graft and the host belong to different species.)

Data on five compounds can be found in ChEMBL document CHEMBL4825680, “Structure-based discovery of potent and selective small-molecule inhibitors targeting signal transducer and activator of transcription 3 (STAT3)” (Eur J Med Chem, 2021).

Some results are limits rather than exact numbers.

As for `COc1ccn2c(CC(=O)Nc3ccc4c(c3)S(=O)(=O)C=C4)c(-c3ccccc3)nc2c1`, the IC50 in series [1] turned out to be 1.2 µM; in series [2] it was 1 µM; in series [3] it was 0.6 µM. Moreover, in series [4], the CLH amounted to 208.4 mL/min/g. In series [5], the half-life at 0.1 µM was found to be 10.1 min.
In the case of `CN(CC(=O)N(Cc1ccc(C2CCCCC2)cc1)c1ccc(C(=O)O)c(O)c1)S(=O)(=O)c1c(F)c(F)c(F)c(F)c1F`, the IC50 came out at 2 µM in series [1], 5.6 µM in series [2] and 5 µM in series [3]. The Activity result in series [6] is on record as “Non-Toxic”. In addition, the inhibition in vivo at 15 mg/kg in series [7] stood at 63.6%.
With `O=C(Nc1nnc(-c2ccco2)o1)c1cc(-c2ccccc2)nc2ccccc12`, the results for the IC50 in series [1], in series [2] and in series [3] were 18.2 µM, 7.43 µM and 11.6 µM, respectively. Moreover, the Activity entry in series [6] is “Non-Toxic”.
On to `COc1ccn2c(CC(=O)Nc3ccc4c(c3)S(=O)(=O)C=C4)c(-c3ccc(C(F)(F)F)cc3)nc2c1`, for which the IC50 in series [1] was found to be 0.7 µM; in series [2], 0.4 µM; in series [3] it was 0.4 µM. In addition, the CLH in series [4] came out at 478 mL/min/g. For the same compound, the half-life at 0.1 µM in series [5] amounted to 4.4 min.
On to `COc1ccc2c(C(=O)Nc3ccc(C)cc3)cc(-c3ccccc3)nc2c1`, for which the IC50 in series [1], in series [2] and in series [3] was > 100 µM each time.

In general, IC50 refers to the midpoint of a concentration-inhibition curve. Lower therefore signals inhibition by little substance. In general, half-life refers to the time needed for the level to fall by half in the phase considered.
